Measurements taken from ChEMBL document CHEMBL1127078, “Fluorocyclopropyl quinolones. 1. Synthesis and structure-activity relationships of 1-(2-fluorocyclopropyl)-3-pyridonecarboxylic acid antibacterial agents” (J Med Chem, 1993).
≈ marks a conversion by molar mass, not a printed value.

Legend:
Streptococcus pyogenes = assay: Tested for minimum inhibitory concentration against Streptococcus pyogenes G-36; type: functional
In short: (§1)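 Twofold broth microdilution in Mueller-Hinton broth, inoculum approximately 10^6 cfu/mL. Plates incubated 18 h at 37 °C. MIC taken as the lowest concentration preventing visible bacterial growth.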

Enterococcus faecalis = assay: Tested for minimum inhibitory concentration against Enterococcus faecalis ATCC 19433; type: functional; in short: as §1
Staphylococcus aureus [1] = assay: Tested for minimum inhibitory concentration against Staphylococcus aureus Smith; type: functional; in short: as §1
Staphylococcus aureus [2] = assay: Tested for minimum inhibitory concentration against Staphylococcus aureus 209P; type: functional; in short: as §1
Klebsiella pneumoniae = assay: Tested for minimum inhibitory concentration against Klebsiella pneumoniae; type: functional; in short: as §1
[3] = test system: Staphylococcus epidermidis; assay: Tested for minimum inhibitory concentration against Staphylococcus epidermidis 56556; type: functional; in short: as §1
Pseudomonas aeruginosa = assay: Tested for minimum inhibitory concentration against Pseudomonas aeruginosa 32121; type: functional; in short: as §1
[4] = molecular target: DNA gyrase (Escherichia coli) (UniProt P0AES6+P0AES4); assay: (§2) Dose required to inhibit DNA gyrase in Escherichia coli; type: protein-complex assay
Escherichia coli [5] = assay: Tested for minimum inhibitory concentration against Escherichia coli KL16; type: functional; in short: as §1
Escherichia coli [6] = assay: as §2; type: functional; details: read-out: ID50 (the source's name)
[7] = Partition coefficient of the compound; type: ADME; details: CHCl3-0.1 M phosphate buffer (pH 7.4)
In short: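 Shake-flask distribution between CHCl3 and 0.1 M sodium phosphate buffer pH 7.4, each phase presaturated with the other. About 1–2 mg sample dissolved in the aqueous phase and its UV maximum absorbance recorded. Equal 10 mL volumes shaken 30 min at room temperature, then left 1 h to separate. Aqueous-layer UV maximum re-read. P' calculated as a ratio of the absorbance readings.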

Proteus vulgaris = assay: Tested for minimum inhibitory concentration against Proteus vulgaris 08601; type: functional; in short: as §1
Enterobacter cloacae = assay: Tested for minimum inhibitory concentration against Enterobacter cloacae 03400; type: functional; in short: as §1
Escherichia coli [8] = assay: Tested for minimum inhibitory concentration against Escherichia coli NIHJ; type: functional; in short: as §1
[9] = Proteus vulgaris, read-out: MIC
[10] = Escherichia coli, read-out: MIC
[11] = Klebsiella pneumoniae, read-out: MIC

Row | SMILES | MIC (Streptococcus pyogenes) | MIC (Enterococcus faecalis) | MIC (Staphylococcus aureus [1]) | MIC (Staphylococcus aureus [2]) | MIC [3] | MIC (Pseudomonas aeruginosa) | ID50 [4] | MIC (Enterobacter cloacae) | MIC (Escherichia coli [8]; [10]) | other results
1 | CN1CCN(c2c(F)cc3c(=O)c(C(=O)O)cn(C4CC4F)c3c2F)CC1 (stereo in doubt; 30) | 3.13 µg/mL (≈ 8.21 µM) | 0.78 µg/mL (≈ 2.05 µM) | <=0.05 ug ml-1 | 0.1 µg/mL (≈ 0.262 µM) | 0.2 µg/mL (≈ 0.524 µM) | 0.1 µg/mL (≈ 0.262 µM) | – | – | – | MIC (Klebsiella pneumoniae): <=0.05 ug ml-1
2 | CN1CCN(c2cc3c(cc2F)c(=O)c(C(=O)O)cn3C2CC2F)CC1 (stereo in doubt; 27) | – | – | – | – | – | – | 0.92 µg/mL (≈ 2.53 µM) | – | – | –
3 | CN1CCN(c2cc3c(cc2F)c(=O)c(C(=O)O)cn3C2CC2)CC1 | – | – | – | – | – | – | – | – | – | MIC (Escherichia coli [5]): 0.05 µg/mL (≈ 0.145 µM); IC50 (Escherichia coli [6]): 0.47 µg/mL (≈ 1.36 µM); P' [7]: 20
4 | O=C(O)c1cn(C2CC2F)c2cc(N3CCNCC3)c(F)cc2c1=O (stereo in doubt; 24) | 1.56 µg/mL (≈ 4.47 µM) | 1.56 µg/mL (≈ 4.47 µM) | 0.1 µg/mL (≈ 0.286 µM) | 0.1 µg/mL (≈ 0.286 µM) | 0.2 µg/mL (≈ 0.573 µM) | – | – | ≤ 0.05 µg/mL | ≤ 0.05 µg/mL | MIC (Proteus vulgaris; [9]): ≤ 0.05 µg/mL; MIC (Klebsiella pneumoniae; [11]): ≤ 0.05 µg/mL; P' [7]: 0.16; MIC (Pseudomonas aeruginosa; Pseudomonas aeruginosa, read-out: MIC): ≤ 0.05 µg/mL
5 | O=C(O)c1cn(C2CC2F)c2c(F)c(N3CCNCC3)c(F)cc2c1=O (stereo in doubt; 28) | 0.78 µg/mL (≈ 2.12 µM) | 1.56 µg/mL (≈ 4.25 µM) | 0.1 µg/mL (≈ 0.272 µM) | 0.1 µg/mL (≈ 0.272 µM) | 0.2 µg/mL (≈ 0.544 µM) | <=0.05 ug ml-1 | – | – | – | MIC (Escherichia coli [8]): <=0.05 ug ml-1; MIC (Klebsiella pneumoniae): <=0.05 ug ml-1
6 | CN1CCN(c2cc3c(cc2F)c(=O)c(C(=O)O)cn3[C@@H]2C[C@@H]2F)CC1 (stereo in doubt; 38) | – | – | – | – | – | – | 0.18 µg/mL (≈ 0.495 µM) | – | – | –

More lines, main results first:

Row | MIC (Streptococcus pyogenes) | MIC (Enterococcus faecalis) | MIC (Staphylococcus aureus [1]) | MIC (Staphylococcus aureus [2]) | MIC [3] | MIC (Pseudomonas aeruginosa) | ID50 [4] | MIC (Enterobacter cloacae) | MIC (Escherichia coli [8]; [10]) | SMILES | other results
7 | – | – | – | – | – | – | 0.34 µg/mL (≈ 0.936 µM) | – | – | CN1CCN(c2cc3c(cc2F)c(=O)c(C(=O)O)cn3[C@@H]2C[C@@H]2F)CC1 (stereo in doubt; 39) | –
8 | 100 µg/mL (≈ 262 µM) | 25 µg/mL (≈ 65.6 µM) | 1.56 µg/mL (≈ 4.09 µM) | 1.56 µg/mL (≈ 4.09 µM) | 3.13 µg/mL (≈ 8.21 µM) | 0.78 µg/mL (≈ 2.05 µM) | – | ≤ 0.05 µg/mL | ≤ 0.05 µg/mL | CN1CCN(c2c(F)cc3c(=O)c(C(=O)O)cn(C4CC4F)c3c2F)CC1 (stereo in doubt; 31) | MIC (Proteus vulgaris; [9]): ≤ 0.05 µg/mL; MIC (Klebsiella pneumoniae): 0.2 µg/mL (≈ 0.524 µM)
9 | – | – | – | – | – | – | 0.31 µg/mL (≈ 0.853 µM) | – | – | CN1CCN(c2cc3c(cc2F)c(=O)c(C(=O)O)cn3C2CC2F)CC1 (stereo in doubt; 26) | –
10 | 25 µg/mL (≈ 68.6 µM) | 25 µg/mL (≈ 68.6 µM) | 0.78 µg/mL (≈ 2.14 µM) | 1.56 µg/mL (≈ 4.28 µM) | 1.56 µg/mL (≈ 4.28 µM) | 0.78 µg/mL (≈ 2.14 µM) | – | ≤ 0.05 µg/mL | ≤ 0.05 µg/mL | CN1CCN(c2nc3c(cc2F)c(=O)c(C(=O)O)cn3C2CC2F)CC1 (stereo in doubt; 37) | MIC (Proteus vulgaris; [9]): 0.2 µg/mL (≈ 0.549 µM); MIC (Klebsiella pneumoniae; [11]): 0.2 µg/mL (≈ 0.549 µM)
11 | 0.78 µg/mL (≈ 2.05 µM) | 0.78 µg/mL (≈ 2.05 µM) | ≤ 0.05 µg/mL | 0.1 µg/mL (≈ 0.262 µM) | 0.2 µg/mL (≈ 0.524 µM) | 0.1 µg/mL (≈ 0.262 µM) | – | ≤ 0.05 µg/mL | ≤ 0.05 µg/mL | C[C@@H]1CN(c2c(F)cc3c(=O)c(C(=O)O)cn(C4CC4F)c3c2F)CCN1 (stereo in doubt; 34) | MIC (Proteus vulgaris): <=0.05 ug ml-1; MIC (Klebsiella pneumoniae; [11]): 0.1 µg/mL (≈ 0.262 µM)
